An excerpt weighted towards active compounds, which were near 3.3% of everything screened.
HTRA1 inh – HTRA1 serine protease inhibitors, primary screen, biochemical, fluorescence polarization, HTS; inhibition, % at 5.96 µM; recombinant HTRA1, FP-rhodamine activity-based probe; 340,000 tested, 0.5% active; Q92743; in the data active = inhibition above about 36%;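 also: 0% = enzyme with DMSO and 100% = wells lacking enzyme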
PRMT1 FP inh – PRMT1 methyltransferase inhibitors, primary screen, biochemical, fluorescence polarization | recombinant PRMT1, activity-based probe fluorescence polarization | inhibition, % at 2.79 µM | 370,000 tested, 1.3% active | AID 652257, 2013;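 active = inhibition above about 21% made by adding two undisclosed values, limit read from the data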
Target sequence (Q99873 whole entry, looked up): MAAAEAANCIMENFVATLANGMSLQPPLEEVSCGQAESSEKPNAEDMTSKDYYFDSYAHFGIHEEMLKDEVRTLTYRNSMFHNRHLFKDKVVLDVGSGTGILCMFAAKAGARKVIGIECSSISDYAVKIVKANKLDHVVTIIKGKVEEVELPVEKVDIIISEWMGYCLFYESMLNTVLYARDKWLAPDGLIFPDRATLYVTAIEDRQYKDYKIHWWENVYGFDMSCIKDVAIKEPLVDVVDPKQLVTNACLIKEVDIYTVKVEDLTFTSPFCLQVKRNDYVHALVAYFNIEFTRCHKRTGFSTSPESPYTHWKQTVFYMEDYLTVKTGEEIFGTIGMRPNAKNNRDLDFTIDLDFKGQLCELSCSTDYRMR
SIAE primary – human SIAE inhibitors, primary screen, biochemical, fluorescence polarization, FP-Rh probe, 1536-well HTS. Sialate O-acetylesterase (Homo sapiens), Q9HAT2. 370,000 tested, 0.69% active. SIAE FP-Rh probe binding. inhibition, % at 9.66 µM;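 active = inhibition above a cutoff: mean of compounds within the control limits plus 3 SD of those, cut at about 17% in these data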;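 also: 0% = plate median of compound wells and 100% = probe without SIAE protein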
rCAG binder – binders of r(CAG) RNA repeats, primary screen, biochemical, fluorescence | r(CAG) RNA repeat, TO-PRO-1 dye displacement fluorescence | inhibition, % at 3 µM | 370,000 tested, 1.3% active | AID 651821, 2012;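 active = inhibition above the plate cutoff, the mean of all test compounds on that plate plus 3 SD, cut at about 35% in these data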;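 also: 0% = DMSO alone and 100% = 100 µM mitoxantrone as full dye displacement; higher means more dye released from RNA so lower well fluorescence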
ABHD4 inh – ABHD4 inhibitors, primary screen, biochemical, fluorescence polarization, mouse; inhibition, % at 8.92 µM; (Lyso)-N-acylphosphatidylethanolamine lipase (Mus musculus), Q8VD66; 370,000 tested, 0.54% active; purified mABHD4, FP-Rh probe fluorescence polarization;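 active = inhibition exceeding the mean over every tested compound plus 3 SD, cut at about 30% in these data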;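 also: 0% = plate median of compound wells and 100% = S159A mutant with DMSO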
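Test system: mABHD4 protein | Buffer or medium: HEPES pH 7.0 buffer, 150 mM NaCl, 0.01% Pluronic F-127 | Probe or stimulus: FP-Rh fluorescent activity-based probe, added after compound pre-incubation | Timing: Pre-incubation 45 min, probe exposure 60 min, at 25 °C | Technique: Fluorescence polarization, excitation 525 nm, emission 598 nm, BODIPY TMR filters | Repeats: Single well per compound (singlicate)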
SIAE confirm – human SIAE inhibitors, retest, confirmation, biochemical, fluorescence polarization, FP-Rh probe, triplicate; shares compounds with SIAE primary; inhibition, % at 9.66 µM; SIAE FP-Rh activity-based probe; 2,300 tested, 13% active;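 active = mean inhibition of the replicates above the hit cutoff set in the primary screen, cut at about 17% in these data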;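 also: 0% = SIAE with DMSO and probe and 100% = probe without SIAE; inhibitors lower polarization as more probe stays unbound to SIAE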
Starred values were filed as active, the others as inactive; . = no result shown.

SMILES | HTRA1 inh | PRMT1 FP inh | SIAE primary | rCAG binder | ABHD4 inh | SIAE confirm
CCCC(=O)Nc1cc(OC)c(NC(=S)Nc2ccc(CC)cc2)cc1OC | 2 | -1 | 10 | -6 | 28 | .
COC(=O)c1cc(OC)c(OC)cc1NC(=S)Nc1cc(Cl)ccc1OC | -6 | -4 | 4 | 2 | -3 | .
CC1=C(C(=O)O)N2C(=O)C(NC(=O)c3c(F)cccc3F)C2SC1 (stereo not drawn) | 0 | -2 | 11 | 3 | 0 | .
CCCC1CCC2(CCC(=O)N2CCO)CC1 (stereo not drawn) | . | -5 | 0 | 2 | 3 | .
O=C(CSc1nnc(CN2CCOCC2)n1-c1ccc(Cl)cc1)Nc1cc(Cl)ccc1O | -4 | 3 | 27* | -1 | -4 | -13
Cc1cc(C(=O)COC(=O)c2n[nH]c(=O)c3ccccc23)c(C)n1C(C)C | -5 | 2 | 1 | 1 | -1 | .
CN1CCN(c2ccc(CNC(=O)c3ccc(-c4ccc(F)c(F)c4)c4ccoc34)cc2)CC1 | . | 0 | 19* | 2 | 6 | 7
COCCN(CCOC)C(=S)Nc1cc(S(=O)(=O)N(C)C)ccc1C | -2 | -9 | 20* | -5 | 2 | -4
Cc1onc(-c2ccccc2Cl)c1C(=O)Nc1ccc(N2CCOCC2)cc1 | -1 | -1 | 17* | 0 | 11 | 1
CN(Cc1cccs1)C(=O)CNC(=O)c1ccco1 | 7 | 3 | 1 | -5 | -7 | .
Cc1occc1-c1nnc(SCC(=O)Nc2ccc3ncccc3c2)n1-c1ccccc1 | . | 7 | -5 | 5 | -3 | .
COc1ccc(CN2CCNC(=O)C2CC(=O)NCC(C)(C)N2CCOCC2)cc1C (stereo not drawn) | 7 | 2 | 3 | 0 | 4 | .
CCN(CC)C(=O)CSc1nnc(-c2cccs2)o1 | . | 2 | -4 | -1 | 8 | .
CC(C)(C)N(NC(=O)Nc1ccc(Cl)cc1)C(=O)c1ccccc1 | -6 | 0 | 17* | 1 | 6 | -7
CCOC(=O)C1=C(C)N=c2s/c(=C\c3cccc(OCC(=O)O)c3)c(=O)n2C1c1ccccc1OC (stereo not drawn) | 13 | 7 | -2 | 10 | -4 | .
COCc1cc(N2CCN(C(=O)OC(C)(C)C)C[C@@H]2C)ccc1N1CCS(=O)(=O)CC1 | . | -4 | -3 | 0 | -4 | .
COc1ccccc1-n1c([S-])c(C(=O)Nc2ccccc2C(F)(F)F)[n+]2ccc(C(=O)NCCO)cc12 | -11 | 1 | -6 | 5 | -6 | .
COc1ccc(NS(=O)(=O)c2cc(NC(=O)c3ccc(=O)[nH]c3)ccc2N2CCCC2)cc1 | 0 | 1 | 23* | 17 | 6 | 2
COc1ccc(-c2c(C)c3ccc(O)cc3oc2=O)cc1OC | -2 | -4 | -2 | 1 | -9 | .
CCOc1ccc(-n2c(SCc3ccc(C#N)cc3)nnc2-c2ccco2)cc1 | . | 9 | -6 | 7 | -15 | .
CC(Sc1ncnc2ccccc12)C(=O)Nc1ccc2c(c1)OCCO2 (stereo not drawn) | 0 | -2 | 24* | 3 | -11 | -1
CC(C)NC(=O)c1ccc(N2CCOCC2)nc1 | 1 | -2 | 19* | 3 | 6 | -4
O=C(O)Cn1c(CCS(=O)(=O)c2ccc(Br)cc2)nc2ccccc21 | -2 | 4 | 29* | 5 | 3 | 4
COc1ccc(/C=C/c2ccc3c(Br)ccc(O)c3n2)cc1 | 23 | -1 | -2 | 16 | 18 | .
O=C1NC(=O)/C(=C/c2ccccc2Oc2ccc(Cl)cc2)S1 | -12 | 0 | -6 | 19 | -4 | .
SMILES | HTRA1 inh | PRMT1 FP inh | SIAE primary | rCAG binder | ABHD4 inh | SIAE confirm
Nc1ccc(-c2nc3ccccc3o2)cc1 | -5 | -1 | -2 | 3 | 1 | .
CC(=O)c1ccc(NC(=O)[C@@H]2CCCN2C2=NS(=O)(=O)c3ccccc32)cc1 | -4 | -3 | 1 | 1 | -3 | .
Cc1ccc(C2CCC3(CCC(=O)N3CCOC(=O)Nc3ccc(Br)cc3)CC2)cc1 (stereo not drawn) | . | -1 | 4 | 6 | -1 | .
COc1ccc(-c2[nH]c(-c3ccc(SC)cc3)nc2SCC(=O)Nc2nccs2)cc1 | 3 | 6 | 22* | 21 | 10 | 9
CCOC(=O)C1=C(C)OC(N)=C(C#N)C1c1cc(SCC)oc1C (stereo not drawn) | 1 | -1 | 19* | -3 | 1 | -8
Cc1ccc(CN2CCN(C(=O)/C=C/[C@H]3O[C@@H](n4cc(C)c(=O)[nH]c4=O)C[C@@H]3O)CC2)cc1 | . | -4 | -4 | 0 | -1 | .
O=C(NNc1nc2ccccc2o1)c1ccccc1 | . | -4 | 18* | 6 | 6 | 0
COc1cccc(-c2noc(C(C)n3nc(C)c([N+](=O)[O-])c3C)n2)c1 (stereo not drawn) | -7 | 0 | 34* | 0 | -13 | -1
Cn1c(=O)c2c(SCC(=O)Nc3ccccc3F)nc(C3CC3)nc2n(C)c1=O | 7 | 5 | 1 | -1 | -9 | .
Cc1ccc(C(=O)Nc2cccc(C(=O)N3CCOCC3)c2)cc1 | -3 | -1 | 26* | -4 | 1 | 4
Cc1ccc(NC(=O)NNC(=O)c2cc3ccccc3cc2O)c(C)c1 | 35 | -1 | 22* | 31 | 18 | -4
CC(=O)NC1C(=O)N(CCN2CCOCC2)c2ccc(C)cc21 (stereo not drawn) | 1 | . | . | . | . | .
CC(C)NC(=O)COC(=O)c1ccccc1CSC1=NCCS1 | -2 | -6 | 7 | -1 | 1 | .
CC(=O)c1c(C)[nH]c(C(=O)NCc2ccccc2)c1C | -1 | -2 | 26* | 2 | 0 | -1
CC(C)(C)OC(=O)N1Cc2[nH]c3ccccc3c2C[C@@H]1C(=O)O | 0 | -1 | 26* | 8 | -2 | 3
Nc1ccccc1NC1=CC(=O)CC(c2ccco2)C1 (stereo not drawn) | 8 | 3 | 19* | 6 | 23 | 3
COc1ccc(O)c(/C=N/Nc2nc(C)cc(-c3ccccc3)n2)c1 | 6 | -2 | 22* | 32 | 7 | 6
O=C(Nc1cc2c3c(c1)CC(=O)N3CCC2)C1CC1 | -2 | 3 | 20* | -1 | -1 | -1
Cc1cc(C)c(OCC(=O)OCC(=O)N2CCN(C(=O)c3ccco3)CC2)c(C)c1 | -3 | 6 | 18* | -6 | 6 | -4
Cc1ccc(S(=O)(=O)N2CC(CBr)=CCC2c2ccccc2)cc1 (stereo not drawn) | . | -10 | -9 | 4 | -2 | .
CN(Cc1cnn(-c2ccc(F)cc2)c1)C(=O)[C@H]1O[C@@H](n2cnc3c(N)ncnc32)[C@H](O)[C@@H]1O | . | 1 | 41* | 1 | -1 | 45*

Bioassay records from PubChem.
